Test results from ChEMBL document CHEMBL1122650, “Synthesis and central nervous system properties of 2-[(alkoxycarbonyl)amino]-4(5)-phenyl-2-imidazolines” (J Med Chem, 1984).
Active and inactive are the calls of the source. The rule behind the calls is not given here.

Key:
[1] = Lethal dose in mouse, in groups of ten; type: toxicity, organism-based; conditions: in vivo
Mus musculus [2] = organism: Mus musculus; assay: Compound was evaluated for maximal electroshock antagonism (MES) against mice; type: functional
Procedure, shortened: (§1)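 Male HLa (ICR) BR mice, groups of eight to ten, dosed ip (aqueous solution) 15 min before transcorneal electroshock (50 mA, 0.2 s). End point: abolition of tonic hind-limb extension; quantal ED50 by Litchfield-Wilcoxon.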

Mus musculus [3] = organism: Mus musculus; assay: Mouse behavior activity was determined; Stimulant Weak; type: functional, organism-based
Procedure, shortened: (§2)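 Male Simonsen (ICR) fBR mice, 18-24 g, groups of three, given 3, 10, 30, 100, 300 or 1000 mg/kg ip as aqueous solution and observed for behavioral profile; deaths followed up to 7 days.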

[4] = HPLC capacity factor (k'); type: ADME
Mus musculus [5] = organism: Mus musculus; assay: Mouse behavior activity was determined; Dwk= Depressant Weak; type: functional, organism-based; procedure, shortened: as §2
Rattus norvegicus [6] = organism: Rattus norvegicus; assay: Inhibition of the NE [3H]Norepinephrine uptake by rat brain slices In vitro; type: functional
Mus musculus [7] = organism: Mus musculus; assay: Inhibition of radioactive NE [3H]norepinephrine uptake into mouse heart; type: functional
Procedure, shortened: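 Mice dosed ip (aqueous solution) before iv [3H]NE; hearts removed 3 h after label, washed, weighed, dissolved in Protosol and counted as dpm per mg tissue. Dose-response from linear regression.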

Mus musculus [8] = organism: Mus musculus; assay: Mouse behavior activity was determined; S-D=Stimulant-Depressant; type: functional, organism-based; procedure, shortened: as §2
Rattus norvegicus [9] = organism: Rattus norvegicus; assay: Inhibition of the 5-HT [14C]5-HT uptake by rat brain slices In vitro; type: functional
Procedure, shortened: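 Rat cerebral cortex slices, 5 mg tissue per mL Krebs-Henseleit buffer, incubated at 37 °C with [3H]NE or [14C]5-HT; blanks at 4 °C, undosed controls. Stopped after 20 min by filtration; slice radioactivity counted; IC50 from linear regression of uptake inhibition.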

Mus musculus [10] = assay: Reserpine hypothermia antagonism in mouse administered perorally with 5 mg/kg of reserpine 2 hour prior to test compound administration; type: functional; conditions: route oral
Mus musculus [11] = organism: Mus musculus; assay: Compound was evaluated for maximal electroshock antagonism (MES) against mice; Inactive; type: functional, organism-based; procedure, shortened: as §1
Mus musculus [12] = assay: Compound was evaluated in vivo for reserpine hypothermia after oral administration in mouse.; type: functional
Procedure, shortened: (§3)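 Male HLa (ICR) BR mice, 18-24 g, in groups of eight; reserpine 5 mg/kg ip given 2 h before oral test compound as aqueous solution. Rectal temperature taken hourly; 1-4-h hypothermia assessed by analysis of variance.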

Mus musculus [13] = organism: Mus musculus; assay: Mouse behavior activity was determined; D=Depressant.; type: functional, organism-based; procedure, shortened: as §2
Mus musculus [14] = organism: Mus musculus; assay: Compound was evaluated for maximal electroshock antagonism (MES) against mice; Inactive.; type: functional, organism-based; procedure, shortened: as §1
Mus musculus [15] = organism: Mus musculus; assay: Evaluated for antagonism of reserpine induced hypothermia; type: functional; procedure, shortened: as §3
Mus musculus [16] = organism: Mus musculus; assay: Mouse behavior activity was determined; Dwk= Depressant Weak.; type: functional, organism-based; procedure, shortened: as §2
Mus musculus [17] = organism: Mus musculus; assay: Righting ability was determined in mice […] rapid rolling (aroused); type: functional
Procedure, shortened: (§4)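 Male Simonsen (ICR) fBR mice, 18-24 g, groups of ten, dosed with aqueous compound. Righting ability checked before (unaroused) and after (aroused) rapid rolling in the hand; ED50 by Litchfield-Wilcoxon method.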

Mus musculus [18] = organism: Mus musculus; assay: Mouse behavior activity was determined; Depressant-Stimulant.; type: functional, organism-based; procedure, shortened: as §2
Mus musculus [19] = organism: Mus musculus; assay: Righting ability was determined in mice before rapid rolling (unaroused); type: functional; procedure, shortened: as §4
Mus musculus [20] = organism: Mus musculus; assay: Mouse behavior activity was determined; D = Depressant; type: functional, organism-based
Procedure, shortened: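 Male Simonsen (ICR) fBR mice (18-24 g) given 3, 10, 30, 100, 300 or 1000 mg/kg ip as aqueous solution and observed for behaviour in groups of three.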

Mus musculus [21] = organism: Mus musculus; assay: Compound was evaluated for maximal electroshock antagonism (MES) against mice (values in parentheses indicates 95% confidence limits); type: functional
Procedure, shortened: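 Male HLa (ICR) BR mice, groups of eight to ten, given compound ip as aqueous solution 15 min before transcorneal electroshock (50 mA, 0.2 s). End point was abolition of tonic hind-limb extension; quantal ED50 derived by Litchfield-Wilcoxon.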

Mus musculus [22] = assay: Compound was evaluated in vivo for reserpine hypothermia after oral administration in mouse. Minimum active dose was reported, with the percent reversal at 10 mg/kg in parenthesis.; type: functional
Procedure, shortened: (§5)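 Male HLa (ICR) BR mice (18-24 g), groups of eight, dosed ip with 5 mg/kg reserpine 2 h before oral test compound given as aqueous solution. Rectal temperature measured hourly; 1-4-h thermia assessed by analysis of variance.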

Mus musculus [23] = organism: Mus musculus; assay: Compound was evaluated for antagonism of reserpine induced hypothermia;I= Inactive.; type: functional, organism-based; procedure, shortened: as §5
Mus musculus [24] = assay: Compound was evaluated in vivo for reserpine hypothermia after oral administration in mouse. Minimum active dose was reported; 10-30% reduction.; type: functional, organism-based; procedure, shortened: as §3
Mus musculus [25] = assay: Compound was evaluated in vivo for reserpine hypothermia after oral administration in mouse. Minimum active dose was reported; rigidity was potentiated by compound.; type: functional, organism-based; procedure, shortened: as §3
Mus musculus [26] = assay: Compound was evaluated in vivo for reserpine hypothermia after oral administration in mouse. Minimum active dose was reported; Inactive; type: functional, organism-based; procedure, shortened: as §3
Mus musculus [27] = organism: Mus musculus; assay: Evaluated for antagonism of reserpine induced hypothermia;I= Inactive; type: functional, organism-based; procedure, shortened: as §3
Mus musculus [28] = organism: Mus musculus; assay: Mouse behavior activity was determined; Inactive; type: functional, organism-based; procedure, shortened: as §2

With `COC(=O)NC1=NC(c2ccccc2)C(C)N1` (stereo not given) the LD50 [1] was 200 mg/kg, the ED50 (Mus musculus [2]) was 90 mg/kg and the Mouse behavior activity (Mus musculus [3]) was “Stimulant Weak”. The “Log k'” value [4] was 0.15.

With `COC(=O)NC1=NC(c2cccc(Br)c2)CN1` (stereo not given) the LD50 [1] was 300 mg/kg, the ED50 (Mus musculus [2]) was roughly 68 mg/kg and the Mouse behavior activity (Mus musculus [5]) was “Depressant - weak”. The “Log k'” value [4] was 0.5.

In the case of `NC1=NC(c2ccccc2)CN1` (stereo not given), the LD50 [1] is reported as 300 mg/kg, the IC50 (Rattus norvegicus [6]) is reported as 0.1 µM and the ED50 (Mus musculus [7]) is reported as 0.3 mg/kg. The Mouse behavior activity (Mus musculus [8]) was “Stimulant-Depressant”, the IC50 (Rattus norvegicus [9]) was 31 µM and the Reserpine hypothermia (Mus musculus [10]) was less than 10 mg/kg. The “Log k'” value [4] was -3.74 and the ED50 (Mus musculus [11]) was “inactive”.

`COC(=O)NC1=NC(c2cccc(F)c2)CN1` (stereo not given) showed an LD50 [1] of 200 mg/kg, an ED50 (Mus musculus [12]) of 36 mg/kg and an ED50 (Mus musculus [2]) of 70 mg/kg. For the same compound, the Mouse behavior activity (Mus musculus [13]) was “Depressant” and the “Log k'” value [4] was -0.1.

With `COC(=O)NC1=NC(c2ccc(C)cc2)CN1` (stereo not given) the LD50 [1] was greater than 1000 mg/kg, the ED50 (Mus musculus [14]) was “inactive” and the HYPO (Mus musculus [15]) was greater than 20 mg/kg. For the same compound, the Mouse behavior activity (Mus musculus [16]) was “Depressant - weak” and the “Log k'” value [4] was 0.3.

With `CC(C)OC(=O)NC1=NC(c2ccccc2F)CN1C` (stereo not given) the LD50 [1] was 700 mg/kg, the Loss of righting reflex (Mus musculus [17]) was 55 mg/kg and the ED50 (Mus musculus [2]) was 23 mg/kg. The Mouse behavior activity (Mus musculus [18]) was “Depressant-Stimulant”, the Loss of righting reflex (Mus musculus [19]) was 11 mg/kg and the “Log k'” value [4] was 0.77.

In the case of `CN1C(=O)CN=C(c2ccccc2)c2cc(Cl)ccc21` [DIAZEPAM], the Mouse behavior activity (Mus musculus [20]) is reported as “Depressant”, the Loss of righting reflex (Mus musculus [17]) is reported as 136 mg/kg and the Loss of righting reflex (Mus musculus [19]) is reported as 67 mg/kg. It also gave an ED50 (Mus musculus [21]) of 7 mg/kg and an ED50 (Mus musculus [22]) of 1 mg/kg.

For `COC(=O)NC1=NC(c2cccc(Cl)c2)CN1` (stereo not given), the LD50 [1] was 300 mg/kg, the ED50 (Mus musculus [2]) was 48 mg/kg and the Mouse behavior activity (Mus musculus [16]) was “Depressant - weak”. For the same compound, the “Log k'” value [4] was 0.4.

For `COC(=O)NC1=NC(c2cc(Br)ccc2Br)CN1C` (stereo not given), the LD50 [1] was 500 mg/kg, the HYPO (Mus musculus [15]) was less than 0.5 mg/kg and the ED50 (Mus musculus [2]) was 45 mg/kg. For the same compound, the Mouse behavior activity (Mus musculus [5]) was “Depressant - weak” and the “Log k'” value [4] was 0.98.

In the case of `CC(C)COC(=O)NC1=NC(c2ccccc2)CN1` (stereo not given), the LD50 [1] is reported as 700 mg/kg, the ED50 (Mus musculus [14]) is reported as “inactive” and the Mouse behavior activity (Mus musculus [16]) is reported as “Depressant”. For the same compound, the HYPO (Mus musculus [23]) was “inactive”, the ED50 (Mus musculus [24]) was 10-30% reduction and the “Log k'” value [4] was 0.94.

`CCOC(=O)NC1=NC(c2ccccc2)CN1C` (stereo not given) gave an LD50 [1] of 200 mg/kg, an HYPO (Mus musculus [15]) of less than 0.5 mg/kg and an ED50 (Mus musculus [2]) of 78 mg/kg. The Loss of righting reflex (Mus musculus [19]) was 100 mg/kg, the Mouse behavior activity (Mus musculus [8]) was “Stimulant-Depressant” and the P (Mus musculus [25]) was “rigidity was potentiated by compound”. The “Log k'” value [4] was 0.41.

For `COC(=O)NC1=NC(c2ccc(SC)cc2)CN1C` (stereo not given), the ED50 (Mus musculus [26]) was “inactive”, the ED50 (Mus musculus [2]) was 100 mg/kg and the HYPO (Mus musculus [27]) was “inactive”. For the same compound, the “Log k'” value [4] was 0.61.

For `CCOC(=O)NC1=NC(c2ccc(CO)cc2)CN1C` (stereo not given), the Mouse behavior activity (Mus musculus [28]) was “inactive”, the LD50 [1] was 500 mg/kg and the “Log k'” value [4] was -0.29. The ED50 (Mus musculus [11]) was “inactive”.

For `COC(=O)NC1=NCC(c2cccc(Cl)c2)N1C` (stereo not given), the LD50 [1] was 200 mg/kg, the HYPO (Mus musculus [15]) was less than 0.5 mg/kg and the ED50 (Mus musculus [2]) was 31 mg/kg. For the same compound, the Mouse behavior activity (Mus musculus [5]) was “Depressant - weak” and the “Log k'” value [4] was 0.86.

With `COC(=O)NC1=NC(c2ccccc2Cl)CN1` (stereo not given) the LD50 [1] was 500 mg/kg, the ED50 (Mus musculus [2]) was 50 mg/kg and the Mouse behavior activity (Mus musculus [13]) was “Depressant”. The Loss of righting reflex (Mus musculus [19]) was 200 mg/kg and the “Log k'” value [4] was 0.29.

For `COC(=O)NC1=NC(c2ccc(O)cc2)CN1` (stereo not given), the Mouse behavior activity (Mus musculus [28]) was “inactive”, the LD50 [1] was 700 mg/kg and the ED50 (Mus musculus [11]) was “inactive”.
